# High-throughput results (PubChem)
# This is a sample that favours compounds with a hit; in the whole collection about 6.7% have one here.
# T cruzi inh = T. cruzi replication inhibition. T. cruzi beta-gal in NIH3T3, luminescence, 90 h. inhibition, % (no concentration beside the values). 300,000 compounds, 1.4% hits. AID 1885;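 active means mean inhibition across valid replicates above about 55%, limit read from the data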;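 further: signal also drops with host cell toxicity which is not excluded here; 0% = plate median of DMSO wells and 100% = zero luminescence signal; higher percent means less beta-gal luminescence so fewer parasites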
#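 Material: NIH/3T3 host cells with β-galactosidase reporter T. cruzi; Input: 5,000 host fibroblasts per well; Medium: DMEM, 2% fetal bovine serum; Compound: 50 nL DMSO compound solution per well; Schedule: 3 h host attachment, then at least 90 h co-culture; Detection: luminescent β-galactosidase signal after 60 min lysis.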
# CSC inhib = blocks cancer stem cells | cancer stem cell-like cells viability, luminescence | inhibition, % at 7.5 µM | 300,000 compounds, 1.1% hits | AID 2717; in the data active means inhibition above about 75%; tested in HMLE shEcad cells
# Beta cell apopt = blocks beta cell apoptosis. INS-1E cytokine-induced death, ATP luminescence, 48 h; percent of positive-control rescue, neutral wells zero. protection from apoptosis, % (test concentration not listed). 300,000 compounds, 0.8% hits. AID 435005;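 active means Every replicate reaches about 75%, or at least half do and their mean reaches it too, limit read from the data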;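 further: 0% = cytokine-treated negative control wells and 100% = positive control rescue; higher means more ATP so stronger rescue from cytokine killing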
# CHOP inh = CHOP inhibition in unfolded protein response. CHO-K1 CHOP-promoter luciferase, tunicamycin-induced, 15-18 h. inhibition, % at 10 µM. 220,000 compounds, 3.8% hits;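 active means compounds that reduced the stress-induced luciferase reporter signal by more than about 70% of percent inhibition, limit read from the data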;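 further: 0% = tunicamycin plus vehicle and 100% = wells without tunicamycin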
# NR3A LBD binder = modulators (binders) of human NR3A ligand-binding domain; AID 1259313; Tm shift relative to glycine control, % at 25 µM; 340,000 compounds, 2.5% hits; NR3A LBD differential scanning fluorimetry, Tm shift; 0% = protein alone, 100% = glycine-bound protein;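 active means melting temperature shift of at least 10% of the positive control shift, at one fixed dose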
# PREPL inhibitor = inhibits the human prolyl oligopeptidase-like enzyme. Q4J6C6. recombinant PREPL, fluorescence polarization activity-based probe. AID 2751. 320,000 compounds, 0.68% hits. inhibition, % at 5.96 µM; in the data active means inhibition above about 43%;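 further: 0% = enzyme with DMSO and 100% = wells lacking enzyme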
# Target sequence (Q4J6C6 whole entry, looked up): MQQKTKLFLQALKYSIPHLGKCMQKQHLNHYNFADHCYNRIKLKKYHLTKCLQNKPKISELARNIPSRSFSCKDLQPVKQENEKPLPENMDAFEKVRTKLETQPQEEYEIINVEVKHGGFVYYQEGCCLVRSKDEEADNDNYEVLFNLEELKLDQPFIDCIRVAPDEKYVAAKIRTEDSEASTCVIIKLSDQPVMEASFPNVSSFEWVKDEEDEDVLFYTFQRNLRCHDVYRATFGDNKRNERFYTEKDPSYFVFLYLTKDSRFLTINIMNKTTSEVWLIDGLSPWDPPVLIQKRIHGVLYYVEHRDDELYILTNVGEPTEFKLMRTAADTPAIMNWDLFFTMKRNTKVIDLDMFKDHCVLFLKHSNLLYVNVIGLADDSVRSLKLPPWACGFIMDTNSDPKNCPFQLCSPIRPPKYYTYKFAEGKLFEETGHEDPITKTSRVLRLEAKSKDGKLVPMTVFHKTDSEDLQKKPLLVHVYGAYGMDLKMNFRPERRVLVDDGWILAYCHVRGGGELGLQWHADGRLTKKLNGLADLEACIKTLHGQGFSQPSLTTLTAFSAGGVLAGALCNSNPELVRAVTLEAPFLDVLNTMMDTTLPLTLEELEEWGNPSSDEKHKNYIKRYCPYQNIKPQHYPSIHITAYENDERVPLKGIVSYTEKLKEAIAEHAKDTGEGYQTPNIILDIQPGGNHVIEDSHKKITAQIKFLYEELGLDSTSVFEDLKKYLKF
# * = called active by the depositor; nt = no result shown; ! = a repeat was not active.
SMILES,T cruzi inh,CSC inhib,Beta cell apopt,CHOP inh,NR3A LBD binder,PREPL inhibitor
Nc1nc2ccccc2n1/N=C/c1ccc(-c2ccccc2)o1,40.5,18.8,5.8,48.4,30.0*,27.0
Cc1ccc(Oc2nc(-c3ccccc3)ncc2S(C)(=O)=O)cc1,3.8,-5.5,-5.8,27.7,-0.4,-5.1
COC(=O)c1ccc(/C=N/NC(=O)c2ccc3nc[nH]c3c2)cc1,-12.0,10.1,-3.4,nt,10.9*,12.4
NC(=O)c1[nH]cnc1N,57.9*!,1.8,2.1,nt,2.0,16.8
Cc1cc(C)nc(NC(=O)Nc2ccc3c(c2)OCO3)c1,-11.2,nt,1.6,71.2*,-1.4,7.6
C#CCOCCOCCOCCNc1nc(N2CCN(C(=O)CCCCCCCCCCNC(=O)Cn3cc(C[C@@H](C)O)nn3)CC2)nc(N2CCN(C(=O)CCCCCCCCCCNC(=O)[C@H](CCCCN)n3cc(C[C@@H](C)CC)nn3)CC2)n1,nt,88.7*,62.8,nt,12.6*,28.7
Cc1ccc(-c2cc(-c3ccccc3)c(C#N)c(N)n2)o1,1.0,5.4,-14.0,95.1*,-8.8,25.7
O=C(COC(=O)CNS(=O)(=O)c1ccc2ccccc2c1)Nc1ccccc1Sc1ccccc1,2.8,-6.4,-10.9,51.6,1.0,-41.8
COC(=O)Cc1ccc(NC(=S)Nc2ccccn2)cc1,-18.1,12.1,6.1,73.2*,-4.0,23.8
Cc1cccc2sc(N(CCCN(C)C)C(=O)CCc3ccccc3)nc12,62.4*,-14.3,7.2,8.5,0.1,-50.0
O=C(Nc1ccc(-c2nc3ccccc3s2)c(O)c1)C1=COCCO1,-3.9,3.0,23.5,71.6*,36.5*,10.3
Cc1cccc(OCC(=O)Nc2nonc2NC(=O)COc2cccc(C)c2)c1,-13.9,-20.3,-1.8,-12.8,0.4,9.3
O=C1N/C(=N\N=C\c2cccs2)SC1Cc1ccc(Cl)cc1 (centres undefined),-8.2,24.2,8.4,63.8,-1.9,-6.4
O=C(O)/C=C/C(O)c1ccc(Cl)cc1 (centres undefined),nt,-0.5,-0.1,1.6,0.6,-9.3
CCc1nnc(NC(=O)c2ccc(Cl)c(S(=O)(=O)N3CCc4ccccc4C3)c2)s1,0.3,15.5,-1.2,54.6,-2.2,-8.4
Cc1ccc(C)c(Oc2ncnc(N)c2[N+](=O)[O-])c1,-14.3,-2.2,-10.9,-8.8,0.5,5.2
CC(=O)Nc1cccc(C(=O)N2CCN(S(=O)(=O)c3ccc(C4CCCCC4)cc3)CC2)c1,nt,nt,nt,nt,-4.8,nt
O=C(Cn1cnc([N+](=O)[O-])n1)N/N=C/c1ccc2ccccc2c1,61.5*,-3.2,-2.4,17.8,-4.8,32.8
CN1CCN(Cc2nc(Cc3cccc(F)c3)no2)CC1c1ccccc1 (centres undefined),18.2,8.3,-0.6,27.4,-1.6,-4.9
Cc1ccc(S(=O)(=O)c2c(N)n(Cc3ccco3)c3nc4ccccc4nc23)cc1,10.5,-9.0,-5.5,74.4*,1.5,-5.4
O=C(O)/C=C/c1cccc(NC(=O)Nc2ccc([N+](=O)[O-])cc2)c1,-13.9,2.3,-5.7,nt,17.9*,10.6
CN1CCN(C(=O)c2ccc(OCCOc3ccccc3)cc2)CC1,-6.5,31.9,-2.9,nt,-1.0,6.8
CN1CCO/C1=C(\C(Cl)=C(Cl)Cl)[N+](=O)[O-],-10.1,-10.4,-5.5,6.7,-3.3,-3.7
CC(=O)c1ccc(N/N=C(/C(N)=O)C2=NC(C)(C)Cc3ccccc32)cc1,6.1,42.0,4.4,19.5,-5.0,11.8
CCC1=NN2C(=N)/C(=C\c3ccc(OCCOc4ccccc4OC)cc3)C(=O)N=C2S1,15.4,nt,nt,nt,-9.2,1.2
SMILES,T cruzi inh,CSC inhib,Beta cell apopt,CHOP inh,NR3A LBD binder,PREPL inhibitor
CCN(CC)CCOC(=O)c1ccc(N/C=C(/C#N)c2nc(-c3ccc4c(c3)OCO4)cs2)cc1,48.6,-5.0,112.6*,69.3,0.5,22.8
NC1=NC[C@H](Cc2ccc(O)cc2)N1CCCCC1CCCCC1,60.0*,-25.9,101.8*,-1.1,-2.3,1.9
O=C(Oc1c(CN2CCOCC2)cc(Cl)c2cccnc12)c1cccs1,29.5,49.0,121.5*,-60.0,-4.0,1.5
Cc1ccc(S(=O)(=O)N[C@H](C(=O)OCC(=O)NC(=O)C2CCCCC2)C(C)C)cc1,nt,-6.9,-6.1,nt,22.9*,6.0
Cc1ccnc(NS(=O)(=O)c2ccc(N3C(=O)c4c(Cl)c(Cl)c(Cl)c(Cl)c4C3=O)cc2)n1,-2.4,3.1,-7.5,65.0,28.3*,2.6
COc1ccc(S(=O)(=O)N(CCCN2CCOCC2)Cc2cccc(OC)c2OC)cc1,5.2,-7.8,-1.4,1.9,2.2,-6.7
CC(C)CN(C(=O)COC(=O)c1ccc([N+](=O)[O-])s1)c1c(N)n(Cc2ccccc2)c(=O)[nH]c1=O,63.4*,-1.7,-2.5,nt,-1.2,21.8
CC(=O)Nc1cccc(NC(=O)Nc2ccc(C(C)=O)cc2)c1,8.8,-9.7,-7.3,-14.3,13.3*,-7.5
CC1CCCCN1Cc1nc2c(c(=O)n(C)c(=O)n2C)n1Cc1c(F)cccc1Cl (centres undefined),nt,76.6*,14.1,-11.1,2.2,28.3
COCCNC(=S)N(CCc1c(C)[nH]c2ccc(Cl)cc12)Cc1cccs1,51.6,79.4*,-0.4,29.8,7.9,11.7
NS(=O)(=O)c1ccc(NC(=O)/C=C/c2cccc(Cl)c2)cc1,1.1,-10.6,0.6,-7.6,28.1*,-21.4
COc1cc2cc(C(c3nnnn3C3CCCCC3)N(C)C3CCCCC3)c(=O)[nH]c2cc1OC (centres undefined),30.8,-15.2,nt,84.3*,-4.9,-1.4
COc1cc(OC)cc(-c2sc3ccc(OC)cc3c2-c2ccc(OCCN3CCOCC3)cc2)c1,nt,nt,nt,nt,11.4*,nt
COc1ccc(C(c2nnnn2C2CCCC2)N2CCC(C)CC2)cc1 (centres undefined),20.9,-10.6,22.1,82.9*,-2.3,-9.2
Cc1ccc(S(=O)(=O)NCC(c2cccnc2)N2CCN(Cc3ccccc3)CC2)cc1 (centres undefined),57.0*,7.9,-2.4,nt,0.7,21.8
OCCN1CCN(Cc2cccc(Oc3ccc(Cl)cc3)c2)CC1,60.7*,62.2,4.0,2.2,0.7,-12.8
Cn1nnnc1Sc1ncnc2scc(-c3cccc(Br)c3)c12,nt,88.7*,-13.3,nt,-0.5,11.6
CN(C)C(=O)NC(NC(=S)Nc1ccccc1)C(Cl)(Cl)Cl (centres undefined),-17.3,1.8,-9.7,11.4,1.9,2.6
NS(=O)(=O)c1cccc(NC(=O)CSc2nnc(C3CC3)n2C2CC2)c1,nt,nt,-7.0,nt,-0.3,12.5
COc1ccccc1OCCC(=O)Nc1cccc(S(=O)(=O)N2CCOCC2)c1,nt,nt,-1.6,nt,3.1,2.4
COc1ccc(/C=N\NC(=O)c2ccc(Cn3cc(Br)c([N+](=O)[O-])n3)o2)c(OC)c1C,40.1,-7.7,0.1,25.5,-0.3,-2.7
O=C(CN1c2ccccc2Sc2ccccc21)N/N=C/c1ccccc1,20.3,13.4,-0.2,-3.4,4.7,6.1
O=C(C1=NN[C@@H]2C(=O)N(c3cccc(F)c3)C(=O)[C@H]12)C(c1ccccc1)c1ccccc1,-4.5,-1.5,-2.0,33.8,-3.3,1.1
Cc1ccc(C)n1-c1nnc(N2CCC(C(=O)NCCCN3CCN(C)CC3)CC2)s1,-18.7,nt,-10.0,nt,-0.8,-0.9
